Measured values taken from paper PMC10438863 (Journal of Enzyme Inhibition and Medicinal Chemistry, 2023).
Like-named read-outs stand apart in the source and are kept apart here. Each block holds one compound with its values, some of them ahead of it.

Assays:
[1] = tested on: Hela; assay: CCK-8 antiproliferative assay, Hela; assay type: cell-based; settings: read-out: IC50 (µM) Hela
Summary of the method: (§1)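 Cells were grown in RPMI-1640 with 10% FBS at 37 °C in 5% CO2. About 3.5 × 10^3 cells/well were seeded, grown 24 h, then given test compound at several concentrations for 72 h in triplicate wells. CCK-8 was added for 2–3 h and OD read at 450 nm to give inhibition rate or IC50. K562 screen: mean of ≥2 independent experiments. Five-line panel: mean ± SD of three.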

[2] = tested on: A549; assay: CCK-8 antiproliferative assay, A549; assay type: cell-based; settings: read-out: IC50 (µM) A549
Summary of the method: as §1

[3] = tested on: H22; assay: CCK-8 antiproliferative assay, H22; assay type: cell-based, mouse; settings: read-out: IC50 (µM) H22
Summary of the method: as §1

[4] = tested on: H22 allograft; assay: H22 allograft mice model, in vivo antitumor effect; settings: 20 mg/kg i.v. once a day, three weeks; for tumour growth inhibition (TGI) value: by tumour weight
Summary of the method: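 H22 cells in log phase (1 × 10^7 cells/mL, 0.1 ml) were injected s.c. into the right flank. Tumour size and body weight were recorded every two days. Mice were sacrificed at about 21 days. TGI (%) = (1 − Wt/Wc) × 100, using mean tumour weights.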

[5] = tested on: normal cell line HFL-1; assay: CCK-8 assay, normal cell line HFL-1; assay type: cell-based; settings: read-out: IC50 (µM) HFL-1
Summary of the method: as §1

[6] = tested on: colchicine binding site on tubulin; assay: [3H]-colchicine competition scintillation proximity assay; settings: tubulin 1 µM, [3H]-colchicine 5 µM
Summary of the method: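 Competition scintillation proximity assay. Test compound was added to buffer (80 mM PIPES pH 6.8, 1 mM EGTA, 1 mM MgCl2, 10% glycerol, 1 mM GTP) containing tubulin 1 µM, then [3H]-colchicine 5 µM. After 2 h incubation, streptavidin-labelled SPA beads were added and radioactivity counted. Percent inhibition of colchicine binding was reported as mean ± SD of three independent experiments.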

[7] = tested on: K562 cell line; assay: CCK-8 antiproliferative assay, K562; assay type: cell-based; settings: for IC50: read-out: IC50 (µM) K562
Summary of the method: as §1

[8] = tested on: K562 cells; assay: Confocal immunofluorescence assay of microtubule networks; assay type: cell-based; settings: 48 h, 15, 30, 60 nM
[9] = tested on: HUVECs; assay: HUVEC wound healing assay; assay type: cell-based, human; settings: 24 h, dose-dependent
Summary of the method: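 HUVECs were seeded at 5 × 10^5 cells/well overnight and incubated with or without test compound at several concentrations for 24 h. The monolayer was then scratched with a pipette tip and washed with PBS. The wound was imaged at 100× and imaged again after a further 24 h of culture.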

[10] = tested on: MDA-MB-231 cells; assay: Transwell migration assay; assay type: cell-based; settings: 60 nM, untreated 231.3 ± 12.2
[11] = tested on: K562 cells; assay: PI cell cycle flow cytometry; assay type: cell-based; settings: 48 h, untreated 12.99 ± 0.26%
[12] = H&E staining of vital organs, in vivo safety; settings: mice; 20 mg/kg; heart, liver, spleen, lung, kidney
Summary of the method: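 Heart, liver, spleen, lung and kidney came from the H22 allograft mice at sacrifice: vehicle, CA-4 20 mg/kg and test compound 20 mg/kg groups. Organs were fixed in 4% paraformaldehyde overnight, paraffin-embedded, sectioned and stained with haematoxylin and eosin.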

[13] = tested on: H22 tumour; assay: Immunohistochemistry of tumour tissue; assay type: in vivo, mice; settings: H22 tumours; 20 mg/kg; IHC; vs control group
Summary of the method: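 Tumours came from the vehicle, CA-4 20 mg/kg and test compound 20 mg/kg allograft groups. They were fixed in 4% paraformaldehyde overnight, paraffin-embedded and sectioned. Sections were blocked with 1% BSA for 20 min, incubated with CD31 or Ki67 primary antibody overnight at 4 °C, then HRP goat anti-rabbit for 1 h, developed with DAB and counterstained with haematoxylin. CD31 staining gave microvessel density.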

[14] = tested on: K562 cells; assay: Annexin V-FITC/PI apoptosis flow cytometry; assay type: cell-based; settings: 60 nM, 48 h, control 2.47%
[15] = tested on: Cyclin B1, Cdc-2 and Cdc-25c; assay: Western blot of G2/M phase associated proteins; assay type: cell-based; settings: K562; 48 h; western blotting; dose-dependent
Summary of the method: (§2)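 K562 cells were treated with or without test compound at several concentrations for 48 h. They were lysed in cold buffer with PMSF and centrifuged at 14,000 rpm for 15 min, and protein was quantified by BCA. Equal protein was run on SDS-PAGE, blotted to PVDF, blocked in 5% skim milk for 2 h, probed overnight at 4 °C, then secondary antibody for 1–2 h, and detected by ECL with densitometry. Targets: Cdc-2, Cyclin B1, Cdc25c; Bad, Bax, Bcl-2, Bcl-xl; GAPDH reference.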

[16] = tested on: K562 cells; assay: Hoechst 33342 staining; assay type: cell-based; settings: 48 h
[17] = tested on: MDA-MB-231 cells; assay: Transwell invasion assay; assay type: cell-based; settings: 60 nM, untreated 81.3 ± 5.7
[18] = tested on: HUVECs; assay: HUVEC tube formation assay on Matrigel; assay type: cell-based, human; settings: 60 nM
[19] = tested on: HUVEC; assay: Inhibition of HUVEC proliferation; assay type: cell-based, human; settings: read-out: IC50 in inhibiting the proliferation of HUVEC
[20] = tested on: Bcl-2 protein family; assay: Western blot of apoptosis associated proteins; assay type: cell-based; settings: K562, 48 h, western blotting
Summary of the method: as §2

[21] = Homo sapiens, K562, 72 h, read-out: Inhibition rate (%)

- IC50 ([1]; Homo sapiens, HeLa, 72 h): 0.026 ± 0.006 µM
- IC50 ([2]; Homo sapiens, A549, 72 h): 0.032 ± 0.005 µM
- Inhibition (%) of colchicine binding ([6]; compound 1 µM): 78.55 ± 1.85%
- Inhibition (%) of colchicine binding ([6]; compound 5 µM): 87.35 ± 1.37%
- IC50 ([7]; Homo sapiens, K562, 72 h): 0.004 ± 0.001 µM
Compound: COc1ccc(/C=C\c2cc(OC)c(OC)c(OC)c2)cc1O [CA-4, Combretastatin A-4, reference compound]
- IC50 ([3]; Mus musculus, H22, 72 h): 0.01 ± 0.002 µM
- tumour growth inhibition (TGI) value [4]: 59.19%
- IC50 ([5]; Homo sapiens, HFL1, 72 h): 0.139 ± 0.017 µM
- inhibition at 0.1 µM [7, 21]: 88.3%
- inhibition at 1 µM [7, 21]: 92%

- IC50 ([1]; Hela, CCK-8, 72 h, mean ± SD): 0.078 ± 0.005 µM
- IC50 ([2]; A549, CCK-8, 72 h, mean ± SD): 0.087 ± 0.009 µM
- Inhibition (%) of colchicine binding ([6]; compound 1 µM): 59.81 ± 3.84%
- Inhibition (%) of colchicine binding ([6]; compound 5 µM): 71.43 ± 1.03%
- IC50 ([7]; K562, CCK-8, 72 h, mean ± SD): 0.028 ± 0.007 µM
Compound: 2-methoxy-4-((4,5,6-trimethoxy-2,3-dihydro-1H-inden-2-yl)methyl)phenol [Compound 12d]
- IC50 ([3]; H22, CCK-8, 72 h, mean ± SD): 0.068 ± 0.008 µM
- effect on microtubule networks [8]: caused disorder and destruction of microtubule networks
- wound healing effect of HUVECs [9]: the wound healing effect was disrupted
- body weight [4]: no obvious body weight loss
- tumour growth inhibition (TGI) value [4]: 74.94%
- number of migrated cells [10]: 124.0 ± 9.2
- population at the G2/M phase ([11]; 15 nM): 16.07 ± 0.83%
- population at the G2/M phase ([11]; 30 nM): 21.23 ± 1.14%
- population at the G2/M phase ([11]; 60 nM): 24.66 ± 0.63%
- IC50 ([5]; normal cell line HFL-1, CCK-8, 72 h, mean ± SD): 0.271 ± 0.031 µM
- pathological damage of vital organs (H&E) [12]: without obvious pathological damage
- Ki67-positive cells [13]: decreased number of Ki-67 positive cells
- microvessel density (MVD), CD31 [13]: lower MVD level
- percent of total apoptosis cells [14]: 57.90%
- expression levels of Cyclin B1, Cdc-2 and Cdc-25c [15]: down-regulate
- apoptosis morphology and nucleus changes [16]: induced K562 cells nuclear fragmentation and cell morphology changes
- number of invaded cells [17]: 51.3 ± 2.5
- tube formation (capillary-like tubular networks) of HUVECs [18]: almost all of the tube-like structure was broken
- IC50 [19]: 2260 ± 380 nM
- Inhibition rate (%) ([7]; K562, 0.1 µM, CCK-8, 72 h): 78.82%
- Inhibition rate (%) ([7]; K562, 1 µM, CCK-8, 72 h): 80.57%
- expression of antiapoptotic proteins Bcl-2 and Bcl-xl [20]: downregulated
- expression level of proapoptotic proteins Bax and Bad ([20]; dose-dependent): upregulated
